Data: publication PMC6045484 (ACS Omega, 2018)
Values after ≈ are worked out from the molar mass of the structure shown.

Key:
P. falciparum (D6) = experiment: in vitro antimalarial activity, plasmodial LDH; assay type: cell-based, Plasmodium falciparum
P. falciparum (W2) = experiment: in vitro antimalarial activity, plasmodial LDH; assay type: cell-based, Plasmodium falciparum
Summary of the method: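 P. falciparum-infected erythrocytes (2% parasitemia, 2% hematocrit) in RPMI 1640 with 10% human serum and 60 μg/mL amikacin. Exposed to test compound dilutions for 72 h at 37 °C under 90% N2/5% O2/5% CO2. LDH measured with Malstat reagent (30 min, room temperature), then NBT/PES for 1 h in the dark, stopped with 5% acetic acid, read at 650 nm. IC50 from dose-response curves.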

[1] = test system: SK-MEL, KB, BT-549, SK-OV-3, VERO and LLC-PK1 cells; experiment: cytotoxicity, neutral red uptake assay; assay type: cell-based, mammalian; settings: highest test concentration 4760 ng/mL
Summary of the method: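 Cells seeded at 25 000/well and allowed 24 h to reach confluence. Test compound was then added and incubated 48 h. Viable cells were counted by a modified neutral red uptake method. The panel was four human cancer lines and two noncancerous mammalian kidney lines. Doxorubicin served as positive control and DMSO as negative control.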

[2] = test system: P. berghei (sensitive strain); experiment: blood-schizontocidal activity against P. berghei infection in mice; assay type: in vivo, Plasmodium berghei; settings: Swiss mice
Summary of the method: (§1)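 Swiss mice of either sex (about 15–20 g, same age), six per group, inoculated intraperitoneally on day 0 with 1 × 10^7 infected erythrocytes from a donor mouse. Oral test compound at 100, 50, 25 or 10 mg/kg, CQ diphosphate (10 mg/kg/day × 4) or vehicle started 4 h later, on D0 to D+3. Giemsa tail-blood smears on D+4 and D+7. Curative: parasites eliminated, no relapse, all mice surviving to D+60.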

[3] = test system: multidrug-resistant P. yoelii nigeriensis; experiment: blood-schizontocidal activity against P. yoelii nigeriensis infection in mice; assay type: in vivo, Plasmodium yoelii nigeriensis; settings: Swiss mice
Summary of the method: as §1

[4] = test system: L. donovani promastigotes; experiment: in vitro antileishmanial activity, alamarBlue assay; assay type: cell-based, Leishmania donovani; settings: Leishmania donovani, 48 h
C. albicans ATCC90028 = experiment: in vitro antifungal activity; assay type: cell-based, Candida albicans
Summary of the method: (§2)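 Modified NCCLS broth method in Sabouraud dextrose. Inoculum set by OD630 to 1.5 × 10^3 CFU/mL. Test compound serially diluted in 20% DMSO/saline, duplicate wells, up to 20 μg/mL. Incubated 70–74 h at 35 °C; 530 nm read before and after. IC50 is 50% growth inhibition; MIC is no detectable growth. MFC from clear wells subcultured on agar. Amphotericin B control.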

C. neoformans ATCC90113 = experiment: in vitro antifungal activity; assay type: cell-based, Cryptococcus neoformans
Summary of the method: as §2

A. fumigatus ATCC 90906 = experiment: in vitro antifungal activity; assay type: cell-based, Aspergillus fumigatus
Summary of the method: as §2

SA (ATCC29213) = experiment: in vitro antibacterial activity; assay type: cell-based; settings: Staphylococcus aureus
Summary of the method: (§3)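 Test compound serially diluted in 20% DMSO/saline and plated in duplicate, up to 20 μg/mL. Inoculum in cation-adjusted Mueller–Hinton broth, pH 7.3, set by OD630 to 5 × 10^5 CFU/mL. Incubated 16–20 h at 35 °C; 530 nm read before and after. IC50 is 50% growth inhibition; MIC is no detectable growth. MBC from clear wells subcultured on agar. Ciprofloxacin control.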

MRSA (ATCC33591) = experiment: in vitro antibacterial activity; assay type: cell-based, methicillin-resistant Staphylococcus aureus
Summary of the method: as §3

[5] = test system: M. intracellulare (ATCC23068); experiment: in vitro antibacterial activity, modified alamarBlue procedure; assay type: cell-based, Mycobacterium intracellulare
Summary of the method: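 Modified alamarBlue microplate method. Test compound serially diluted in 20% DMSO/saline, duplicate wells, up to 20 μg/mL. Inoculum 2.0 × 10^6 CFU/mL in Middlebrook 7H9 with OADC, pH 7.3, containing 5% alamarBlue. Incubated 70–74 h at 37 °C, 10% CO2; fluorescence 544ex/590em read before and after. MIC: no blue-to-pink change. MBC by subculturing blue wells on agar. Ciprofloxacin control.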

C. glabrata ATCC90030 = experiment: in vitro antifungal activity; assay type: cell-based, Candida glabrata
Summary of the method: as §2

C. krusei ATCC6258 = experiment: in vitro antifungal activity; assay type: cell-based, Candida krusei
Summary of the method: as §2

[6] = highest test concentration 20 μg/mL
[7] = methicillin-resistant S. aureus, highest test concentration 20 μg/mL

CCCCCCCCOc1c(OC)cc(NC(C)CCCN)c2nc(C(C)(C)C)ccc12 (stereo not shown) [compound 49, N^4-(2-tert-Butyl-6-methoxy-5-(octyloxy)quinolin-8-yl)pentane-1,4-diamine]
IC50 (P. falciparum (D6); Plasmodium falciparum, D6, 72 h, read-out: P. falciparum (D6) IC50): 0.053 µg/mL (≈ 0.119 µM) | IC50 (P. falciparum (W2); Plasmodium falciparum, W2, 72 h, read-out: P. falciparum (W2) IC50, CQ-resistant W2 strain, 72 h): 0.04 µg/mL (≈ 0.0902 µM) | cytotoxicity CTX [1]: NC (NC, not cytotoxic up to 4760 ng/mL (4.76 μg/mL)) | P. berghei blood-schizontocidal activity (mice cured/treated) ([2]; 10 mg/kg/day × 4, oral): active (4/6) | P. berghei blood-schizontocidal activity (mice cured/treated) ([2]; 25 mg/kg/day × 4, oral): curative (6/6) | P. berghei blood-schizontocidal activity (mice cured/treated) ([2]; 50 mg/kg/day × 4, oral): curative (6/6) | P. berghei blood-schizontocidal activity (mice cured/treated) ([2]; 100 mg/kg/day × 4, oral): curative (6/6) | P. yoelii nigeriensis blood-schizontocidal activity (mice cured/treated) ([3]; 25 mg/kg/day × 4, oral): inactive (0/6) | P. yoelii nigeriensis blood-schizontocidal activity (mice cured/treated) ([3]; 50 mg/kg/day × 4, oral): active (3/6) | P. yoelii nigeriensis blood-schizontocidal activity (mice cured/treated) ([3]; 100 mg/kg/day × 4, oral): active (4/6) | IC50 ([4]; read-out: L. donovani IC50, promastigotes, 48 h): 5.2 µg/mL (≈ 11.7 µM) | IC90 ([4]; read-out: L. donovani IC90, promastigotes, 48 h): > 40 µg/mL | IC50 (C. albicans ATCC90028; Candida albicans, ATCC90028, read-out: C. albicans IC50): 7.44 µg/mL (≈ 16.8 µM) | MFC (C. albicans ATCC90028; Candida albicans, ATCC90028, read-out: C. albicans MFC): 10 µg/mL (≈ 22.5 µM) | MIC (C. albicans ATCC90028; Candida albicans, ATCC90028, read-out: C. albicans MIC): 10 µg/mL (≈ 22.5 µM) | IC50 (C. neoformans ATCC90113; Cryptococcus neoformans, ATCC90113, read-out: C. neoformans IC50): 2.15 µg/mL (≈ 4.85 µM) | MFC (C. neoformans ATCC90113; Cryptococcus neoformans, ATCC90113, read-out: C. neoformans MFC): 5 µg/mL (≈ 11.3 µM) | MIC (C. neoformans ATCC90113; Cryptococcus neoformans, ATCC90113, read-out: C. neoformans MIC): 5 µg/mL (≈ 11.3 µM) | IC50 (A. fumigatus ATCC 90906; Aspergillus fumigatus, ATCC90906, read-out: A. fumigatus IC50): > 20 µg/mL | MFC (A. fumigatus ATCC 90906; Aspergillus fumigatus, ATCC90906, read-out: A. fumigatus MFC): > 20 µg/mL | MIC (A. fumigatus ATCC 90906; Aspergillus fumigatus, ATCC90906, read-out: A. fumigatus MIC): > 20 µg/mL | IC50 (SA (ATCC29213); ATCC29213, read-out: IC50 (concentration that affords 50% growth inhibition), SA): 3.4 µg/mL (≈ 7.66 µM) | MBC (SA (ATCC29213); ATCC29213, read-out: MBC (minimum bactericidal concentration), SA): 10 µg/mL (≈ 22.5 µM) | MIC (SA (ATCC29213); ATCC29213, read-out: MIC, SA): 5 µg/mL (≈ 11.3 µM) | MIC (MRSA (ATCC33591); Staphylococcus aureus, ATCC33591|MRSA, read-out: MIC, MRSA): 5 µg/mL (≈ 11.3 µM) | IC50 ([5]; Mycobacterium intracellulare, ATCC23068, read-out: IC50 (concentration that affords 50% growth inhibition), M. intracellulare): 7.43 µg/mL (≈ 16.7 µM) | MBC ([5]; Mycobacterium intracellulare, ATCC23068, read-out: MBC (minimum bactericidal concentration), M. intracellulare): 20 µg/mL (≈ 45.1 µM) | MIC ([5]; Mycobacterium intracellulare, ATCC23068, read-out: MIC, M. intracellulare): 10 µg/mL (≈ 22.5 µM)

CCCCCCCCOc1c(OC)cc(NC(C)CCCNC(=O)C(N)CCCCN)c2nc(C(C)(C)C)ccc12 (stereo not shown) [compound 117, 2,6-Diamino-N-(4-(2-tert-butyl-6-methoxy-5-(octyloxy)quinolin-8-lamino)pentyl)-hexanamide]
P. falciparum (D6) IC50 (P. falciparum (D6); CQ-sensitive D6 strain, 72 h): NA (NA, not active) | P. falciparum (W2) IC50 (P. falciparum (W2); CQ-resistant W2 strain, 72 h): NA (NA, not active) | cytotoxicity CTX [1]: NC (NC, not cytotoxic up to 4760 ng/mL (4.76 μg/mL)) | C. albicans IC50 (C. albicans ATCC90028): NA (NA, no activity at the highest test concentration of 20 μg/mL) | C. albicans MFC (C. albicans ATCC90028): NA (NA, no activity at the highest test concentration of 20 μg/mL) | C. albicans MIC (C. albicans ATCC90028): NA (NA, no activity at the highest test concentration of 20 μg/mL) | C. glabrata IC50 (C. glabrata ATCC90030): NA (NA, no activity at the highest test concentration of 20 μg/mL) | C. glabrata MFC (C. glabrata ATCC90030): NA (NA, no activity at the highest test concentration of 20 μg/mL) | C. glabrata MIC (C. glabrata ATCC90030): NA (NA, no activity at the highest test concentration of 20 μg/mL) | C. krusei IC50 (C. krusei ATCC6258): NA (NA, no activity at the highest test concentration of 20 μg/mL) | C. krusei MFC (C. krusei ATCC6258): NA (NA, no activity at the highest test concentration of 20 μg/mL) | C. krusei MIC (C. krusei ATCC6258): NA (NA, no activity at the highest test concentration of 20 μg/mL) | C. neoformans IC50 (C. neoformans ATCC90113): 11.92 µg/mL | C. neoformans MFC (C. neoformans ATCC90113): >20 µg/mL | C. neoformans MIC (C. neoformans ATCC90113): >20 µg/mL | A. fumigatus IC50 (A. fumigatus ATCC 90906): NA (NA, no activity at the highest test concentration of 20 μg/mL) | A. fumigatus MFC (A. fumigatus ATCC 90906): NA (NA, no activity at the highest test concentration of 20 μg/mL) | A. fumigatus MIC (A. fumigatus ATCC 90906): NA (NA, no activity at the highest test concentration of 20 μg/mL) | IC50 (concentration that affords 50% growth inhibition), SA (SA (ATCC29213); [6]): NA (NA, no activity at the highest test concentration of 20 μg/mL) | MBC (minimum bactericidal concentration), SA (SA (ATCC29213); [6]): NA (NA, no activity at the highest test concentration of 20 μg/mL) | MIC, SA (SA (ATCC29213); [6]): NA (NA, no activity at the highest test concentration of 20 μg/mL) | IC50 (concentration that affords 50% growth inhibition), MRSA (MRSA (ATCC33591); [7]): NA (NA, no activity at the highest test concentration of 20 μg/mL) | MBC (minimum bactericidal concentration), MRSA (MRSA (ATCC33591); [7]): NA (NA, no activity at the highest test concentration of 20 μg/mL) | MIC, MRSA (MRSA (ATCC33591); [7]): NA (NA, no activity at the highest test concentration of 20 μg/mL) | IC50 (concentration that affords 50% growth inhibition), M. intracellulare [5, 6]: NA (NA, no activity at the highest test concentration of 20 μg/mL) | MBC (minimum bactericidal concentration), M. intracellulare [5, 6]: NA (NA, no activity at the highest test concentration of 20 μg/mL) | MIC, M. intracellulare [5, 6]: NA (NA, no activity at the highest test concentration of 20 μg/mL)
